Data set [1] has as its system Liver microsomes. The experiment in a line: Metabolic stability in rat liver microsomes. Type of data set: ADME, Microsome. In a few lines: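 Rat liver microsomes incubated aerobically with test compound, with and without NADPH, stopped after 30 min. Parent remaining in the NADPH incubation quantified by reversed-phase HPLC with UV detection against the NADPH-free reference incubation and given as percent remaining. Main metabolite structure confirmed by LC/MS. Mean of at least two independent determinations.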
On the technique in general: Microsomes from liver hold many membrane-bound enzymes, among them those of drug oxidation.

Data set [2] is described as follows: Thermodynamic solubility in sodium phosphate buffer at pH 7.4. It is filed as physicochemical. The method, boiled down:
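Thermodynamic method: solid compound suspended in sodium phosphate buffer pH 7.4, sonicated 10 min, then shaken 20 h at room temperature. Undissolved material removed by centrifugation, and dissolved concentration in the aqueous phase measured by HPLC.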

Data set [3] addresses T1, Cytosolic phospholipase A2 (Homo sapiens, UniProt P47712).
T1 sequence (P47712 whole entry): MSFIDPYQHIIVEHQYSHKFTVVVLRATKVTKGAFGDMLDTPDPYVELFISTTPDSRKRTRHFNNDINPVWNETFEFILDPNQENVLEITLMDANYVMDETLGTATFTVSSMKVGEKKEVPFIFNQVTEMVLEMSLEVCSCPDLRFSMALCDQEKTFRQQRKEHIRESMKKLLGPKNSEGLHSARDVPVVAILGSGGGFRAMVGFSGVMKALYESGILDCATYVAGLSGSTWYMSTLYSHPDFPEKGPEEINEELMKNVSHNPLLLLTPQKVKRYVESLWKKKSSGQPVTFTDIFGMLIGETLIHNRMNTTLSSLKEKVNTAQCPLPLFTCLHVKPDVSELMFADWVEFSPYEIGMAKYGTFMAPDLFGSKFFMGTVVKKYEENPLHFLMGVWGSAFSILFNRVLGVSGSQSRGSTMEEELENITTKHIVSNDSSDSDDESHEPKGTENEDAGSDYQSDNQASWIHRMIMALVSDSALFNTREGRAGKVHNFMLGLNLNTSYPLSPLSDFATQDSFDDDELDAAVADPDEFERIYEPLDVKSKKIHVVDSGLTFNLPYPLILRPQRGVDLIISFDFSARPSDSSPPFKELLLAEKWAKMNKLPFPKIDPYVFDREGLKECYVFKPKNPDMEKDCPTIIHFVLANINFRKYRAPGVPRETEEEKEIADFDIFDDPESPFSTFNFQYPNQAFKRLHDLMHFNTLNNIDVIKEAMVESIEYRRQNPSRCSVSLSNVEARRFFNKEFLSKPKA
The experiment in a line: Inhibition of cPLA2 in human platelets assessed as arachidonic acid release. In a few lines: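 cPLA2α purified from human platelets; substrate covesicles of 1-stearoyl-2-arachidonoyl-sn-glycero-3-phosphocholine (SAPC) with 1,2-dioleoyl-sn-glycerol (DOG). Arachidonic acid released from SAPC after 60 min incubation quantified by reversed-phase HPLC, UV 200 nm; inhibition from release with vs without compound. IC50 values are means of at least two independent determinations.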

Molecules are shown by their SMILES. Converted amounts (≈) assume the structure as drawn.

The solubility (thermodynamic) is the concentration in solution at equilibrium with solid. The term IC50 denotes the concentration needed to halve the response being measured.

The compound `CCCCCCCCc1ccc(OCC(=O)Cn2ccc3ccc(C(=O)O)cc32)cc1` registered a Stability in data set [1] of 39%. Further, in data set [2], the solubility (thermodynamic) is < 1 µg/mL.
On to `CCCCCCCCc1ccc(OCC(=O)Cn2nnc3ccc(C(=O)O)cc32)cc1`, for which, in data set [3], the IC50 amounted to 16 nM. The Stability in data set [1] turned out to be 44%. Also, the thermodynamic solubility in data set [2] came out at 2 µg/mL (≈ 4.72 µM).
Regarding `CCCCCCCCc1ccc(OCC(=O)Cn2nnc3cc(C(=O)O)ccc32)cc1`, the IC50 in data set [3] worked out at 26 nM. Besides, in data set [1], the Stability is given as 43%. Moreover, in data set [2], the solubility (thermodynamic) is < 1 µg/mL.
Regarding `CCCCCCCCc1ccc(OCC(=O)Cn2ncc3cc(C(=O)O)ccc32)cc1`, in data set [3], the half-inhibitory concentration (IC50) amounted to 5 nM. In data set [1], this compound registered a Stability of 64%. In addition, the solubility (thermodynamic) in data set [2] was < 1 µg/mL.
In the case of `CCCCCCCCc1ccc(OCC(=O)Cn2cnc3ccc(C(=O)O)cc32)cc1`, the IC50 in data set [3] was 85 nM. In data set [1], this compound registered a Stability of 40%. In data set [2], this compound gave a solubility (thermodynamic) of 7 µg/mL (≈ 16.6 µM).
Consider `CCCCCCCCc1ccc(OCC(=O)Cn2ncc3ccc(C(=O)O)cc32)cc1`, for which, in data set [3], the IC50 was 26 nM. The Stability in data set [1] turned out to be 36%. This compound also returned a solubility (thermodynamic) in data set [2] of 5 µg/mL (≈ 11.8 µM).
Regarding `CCCCCCCCc1ccc(OCC(=O)Cn2cnc3cc(C(=O)O)ccc32)cc1`, the IC50 in data set [3] was found to be 150 nM. This compound yielded a Stability in data set [1] of 49%. The compound further showed a thermodynamic solubility in data set [2] of 22 µg/mL (≈ 52.1 µM).

Values taken from ChEMBL document CHEMBL1154396, “1-(5-Carboxyindol-1-yl)propan-2-ones as inhibitors of human cytosolic phospholipase A2alpha: synthesis and properties of bioisosteric benzimidazole, benzotriazole and indazole analogues” (Bioorg Med Chem Lett, 2009).
